In ChEMBL document CHEMBL4813926, “Auyuittuqamides A-D, Cyclic Decapeptides from Sesquicillium microsporum RKAG 186 Isolated from Frobisher Bay Sediment” (J Nat Prod, 2021):
The source made the active and inactive calls. No cut-off for these calls is given here. Where a SMILES comes first, the peptide text is derived from it. [ ]: non-standard residue; d: D form. NMeF = CN[C@@H](Cc1ccccc1)C(=O)O; NMeT = CN[C@H](C(=O)O)[C@@H](C)O; NMeV = CN[C@H](C(=O)O)C(C)C

Columns and labels:
[1] = Cytotoxicity against ER negative human HTB26 cells assessed as reduction in cell viability measured after 24 hrs by Alamar blue assay; format: functional, cell-based; settings: HTB26, 24 h
Method in brief: (§1)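 Cells in 96-well culture plates, in triplicate. Viability taken 24 h after treatment with Alamar Blue redox dye. Fluorescence read at 560/12 nm excitation and 590 nm emission, at time zero and 4 h after dye addition.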

MCF7 = test: Cytotoxicity against ER positive human MCF7 cells assessed as reduction in cell viability measured after 24 hrs by Alamar blue assay; format: functional, cell-based; settings: MCF7, 24 h; method in brief: as §1
Keratinocyte = test: Cytotoxicity against human epidermal keratinocytes assessed as reduction in cell viability measured after 24 hrs by Alamar blue assay; format: cell-based; method in brief: as §1
Staphylococcus aureus = test: Antimicrobial activity against methicillin-resistant Staphylococcus aureus ATCC 33591 up to 128 uM measured after 22 hrs by CLSI protocol based microbroth dilution assay; format: functional, organism-based; settings: dose microM <=128, time 22.0 hrs
Method in brief: (§2)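 CLSI broth microdilution in 96-well format. Growth inhibition was read as absorbance at 600 nm at time zero and after 22 h incubation at 37 °C.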

Enterococcus faecium = test: Antimicrobial activity against vancomycin-resistant Enterococcus faecium EF379 up to 128 uM measured after 22 hrs by CLSI protocol based microbroth dilution assay; format: functional, organism-based; settings: dose microM <=128, time 22.0 hrs; method in brief: as §2
Staphylococcus warneri = test: Antimicrobial activity against Staphylococcus warneri ATCC 17917 up to 128 uM measured after 22 hrs by CLSI protocol based microbroth dilution assay; format: functional, organism-based; settings: dose microM <=128, time 22.0 hrs
Method in brief: (§3)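 96-well microbroth dilution run to CLSI standards. OD 600 nm read at time zero and at the end, after 22 h incubation at 37 °C, to give growth inhibition.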

Pseudomonas aeruginosa = test: Antimicrobial activity against Pseudomonas aeruginosa ATCC 14210 up to 128 uM measured after 22 hrs by CLSI protocol based microbroth dilution assay; format: functional, organism-based; settings: dose microM <=128, time 22.0 hrs; method in brief: as §3
Candida albicans = test: Antifungal activity against Candida albicans ATCC 14035 up to 128 uM measured after 22 hrs by CLSI protocol based microbroth dilution assay; format: functional, organism-based; settings: dose microM <=128, time 22.0 hrs; method in brief: as §3

Compound | IC50 [1] [µM] | IC50 (MCF7) [µM] | IC50 (Keratinocyte) [µM] | Activity (Staphylococcus aureus) | Activity (Enterococcus faecium) | Activity (Staphylococcus warneri) | Activity (Pseudomonas aeruginosa) | Activity (Candida albicans)
CC(C)C[C@@H]1NC(=O)CNC(=O)[C@H](C(C)C)N(C)C(=O)[C@H](C(C)C)NC(=O)[C@H](CO)NC(=O)[C@H](C(C)C)NC(=O)CNC(=O)[C@H](Cc2ccccc2)N(C)C(=O)[C@H](C(C)C)NC(=O)[C@H]([C@@H](C)O)N(C)C1=O (cyclo(GL[NMeT]V[NMeF]GVSV[NMeV])) | > 10 | > 10 | > 10 | inactive | inactive | inactive | inactive | inactive
CC[C@@H](C)[C@@H]1NC(=O)CNC(=O)[C@H](Cc2ccccc2)N(C)C(=O)[C@H](C(C)C)NC(=O)[C@H]([C@@H](C)O)N(C)C(=O)[C@H](CC(C)C)NC(=O)CNC(=O)[C@H](C(C)C)N(C)C(=O)[C@H](C(C)C)NC(=O)[C@H](CO)NC1=O | > 10 | > 10 | > 10 | inactive | inactive | inactive | inactive | inactive
CC[C@H](C)[C@@H]1NC(=O)CNC(=O)[C@H](Cc2ccccc2)N(C)C(=O)[C@H]([C@@H](C)CC)NC(=O)[C@H]([C@@H](C)O)N(C)C(=O)[C@H](CC(C)C)NC(=O)CNC(=O)[C@H](C(C)C)N(C)C(=O)[C@H](C(C)C)NC(=O)[C@H](CO)NC1=O (cyclo(GISV[NMeV]GL[NMeT]I[NMeF])) | > 10 | > 10 | > 10 | inactive | inactive | inactive | inactive | inactive
CC[C@H](C)[C@@H]1NC(=O)CNC(=O)[C@H](Cc2ccccc2)N(C)C(=O)[C@H]([C@@H](C)CC)NC(=O)[C@H]([C@@H](C)O)N(C)C(=O)[C@H](CC(C)C)NC(=O)CNC(=O)[C@H](C(C)C)N(C)C(=O)[C@H]([C@@H](C)CC)NC(=O)[C@H](CO)NC1=O (cyclo(GISI[NMeV]GL[NMeT]I[NMeF])) | > 10 | > 10 | > 10 | inactive | inactive | inactive | inactive | inactive
